Activity, Time and UI data for 21 compounds are collected here from ChEMBL document CHEMBL1165850, “Synthesis, biological evaluation and molecular docking of novel series of spiro [(2H,3H) quinazoline-2,1'- cyclohexan]-4(1H)-one derivatives as anti-inflammatory and analgesic agents” (Eur J Med Chem, 2010).

Series [1] concerns Rattus norvegicus. Nature of the series: Antiinflammatory activity in rat assessed as reduction in carrageenan-induced paw edema at 9 mg/kg, ip administered 1 hr before carrageenan challenge measured after 2 hrs. The arrangement: unit not given here. The format is functional. The conditions noted are these: route intraperitoneal. The gist of the method: (§1)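 Adult rats of either sex (150–200 g), randomly grouped. Compounds were dissolved in DMSO and given i.p. at 9 mg/kg; indomethacin was given at 10 mg/kg; controls received DMSO i.p. Dosing was 1 h before 100 ul of 1% carrageenan in saline injected subplantar into the right hind paw. Paw volume was measured by planimeter before and at 1, 2, 3 and 4 h. Values are mean ± S.E., analysed by one-way ANOVA with LSD.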
Background: The carrageenan paw model is a standard test of acute inflammation.

The test system of series [2] is Rattus norvegicus. Nature of the series: Antiinflammatory activity in rat assessed as reduction in carrageenan-induced paw edema at 9 mg/kg, ip administered 1 hr before carrageenan challenge measured after 1 hr. Format: functional. More on the design: unit not given here. As to conditions: route intraperitoneal. In short, it runs like this:
as §1

In series [3] the test system is Mus musculus. Nature of the series: Analgesic activity in mouse assessed as reaction time administered 1 hr before test measured after 1 hr by hot plate test. Format: functional. In short, it runs like this:
(§2)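 Hot-plate test in adult mice (20–25 g), plate at 52 °C (±0.1 °C). Vehicle, compounds or tramadol (20 mg/Kg b wt) were given 60 min before testing. Latency to lick a hind paw or jump was recorded before dosing and at 1 and 2 h after. Values are mean ± S.E. of six animals per group, with Dunnett's test against control.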
(Hot-plate and tail-flick tests time the reaction to a heat stimulus.)

The subject of series [4] is Mus musculus. Description: Analgesic activity in mouse assessed as reaction time administered 1 hr before test measured after 2 hrs by hot plate test. The format is functional. The gist of the method:
as §2

In series [5] the test system is Rattus norvegicus. Nature of the series: Antiinflammatory activity in rat assessed as reduction in carrageenan-induced paw edema at 9 mg/kg, ip administered 1 hr before carrageenan challenge measured after 3 hrs. The format is functional. The arrangement: unit not given here. As to conditions: route intraperitoneal. In short, it runs like this:
as §1

In series [6] the test system is Rattus norvegicus. Description: Gastrointestinal toxicity in Wistar rat assessed as ulcerogenic effect at 9 mg/kg, po after 7 hrs. Format: organism-based. The arrangement: dose 9 mg/kg, route oral. As to conditions: in vivo. The gist of the method:
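Male Wistar rats, 150–175 g, groups of 5, fasted 48 h, then given 9 mg/kg orally as an aqueous suspension (10 mL/kg). Killed 7 h later. Stomachs were opened along the greater curvature and inspected for irritation, scored as number of ulcers, ulcer severity and number of rats with ulcers per 5. Ethanol control, indomethacin reference. Reported as mean ± S.E.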

The test system of series [7] is Mus musculus. Nature of the series: Analgesic activity in mouse assessed as reaction time at 20 mg/kg administered 1 hr before test measured after 2 hrs by hot plate test. Format: functional. The gist of the method: as §2
The subject of series [8] is Mus musculus. Description: Analgesic activity in mouse assessed as reaction time at 20 mg/kg administered 1 hr before test measured after 1 hr by hot plate test. Format: functional. In short, it runs like this:
as §2

`O=C(NN1C(=O)CN(C2CCCCC2)C1=S)c1ccc(N2C(=O)c3ccccc3NC23CCCCC3)cc1`: the results for the Activity with Rattus norvegicus [1], with Rattus norvegicus [2] and in the series on Rattus norvegicus [5] were 66.7, 54.9 and 77.2, respectively. The figures for the Time in the series on Mus musculus [3] and in the series on Mus musculus [4] were 8.9 s and 13 s, respectively.

With `N#Cc1c(-c2ccc(F)cc2)cc(-c2ccc(N3C(=O)c4ccccc4NC34CCCCC4)cc2)[nH]c1=N`, the Activity came out at 78.2 in the series on Rattus norvegicus [1], 66.4 in the series with Rattus norvegicus [2] and 81.3 in the series on Rattus norvegicus [5]. For the same compound, the UI with Rattus norvegicus [6] is 3.2. In addition, the Time in the series with Mus musculus [3] was 24.1 s; in the series on Mus musculus [4] it was 17.8 s.

Regarding `CC(=O)c1ccc(N2C(=O)c3ccccc3NC23CCCCC3)cc1`, the Activity in the series on Rattus norvegicus [1] is 80.9; in the series with Rattus norvegicus [2] it was 54.6; in the series with Rattus norvegicus [5] it was 81.5. Moreover, the figures for the Time with Mus musculus [3] and in the series on Mus musculus [4] were 9.1 s and 17 s, respectively.

Take `O=C1c2ccccc2NC2(CCCCC2)N1c1ccc(S(=O)(=O)Nc2ncccn2)cc1`: the Activity in the series with Rattus norvegicus [1] came out at 74.1; in the series on Rattus norvegicus [2], 60.4; in the series on Rattus norvegicus [5] it was 80.1. In the series with Rattus norvegicus [6], the UI is 0.6. In addition, the Time in the series with Mus musculus [3] was determined as 19.8 s; in the series with Mus musculus [4], 21.6 s.

In the case of `COc1ccc(/C=N/NC(=O)c2ccc(N3C(=O)c4ccccc4NC34CCCCC4)cc2)cc1`, the results for the Activity with Rattus norvegicus [1], in the series on Rattus norvegicus [2] and with Rattus norvegicus [5] were 88, 72.4 and 88.7, respectively. In addition, the figures for the Time with Mus musculus [3] and with Mus musculus [4] were 13.3 s and 16.9 s, respectively.

Regarding `O=C(NNC(=S)NC1CCCCC1)c1ccc(N2C(=O)c3ccccc3NC23CCCCC3)cc1`, the results for the Activity with Rattus norvegicus [1], in the series on Rattus norvegicus [2] and with Rattus norvegicus [5] were 82.1, 65.1 and 83.9, respectively. Besides, the results for the Time in the series with Mus musculus [3] and with Mus musculus [4] were 9.3 s and 17.2 s, respectively.

As to `CN(C)c1ccc(C2CC(c3ccc(N4C(=O)c5ccccc5NC45CCCCC5)cc3)=NN2c2ccccc2)cc1` (centres undefined), the Activity stood at 65.4 in the series with Rattus norvegicus [1], 57.9 with Rattus norvegicus [2] and 66.4 with Rattus norvegicus [5]. Moreover, the UI in the series on Rattus norvegicus [6] worked out at 10.4. Moreover, the Time in the series with Mus musculus [3] was 15 s; in the series on Mus musculus [4] it was 20.5 s.

Turning to `O=C1c2ccccc2NC2(CCCCC2)N1c1ccc(C2=NN(c3ccccc3)C(c3ccco3)C2)cc1` (centres undefined), the Activity in the series with Rattus norvegicus [1] was 79.1; in the series with Rattus norvegicus [2], 52.2; in the series on Rattus norvegicus [5] it was 82.5. The Time with Mus musculus [3] is given as 9.2 s; with Mus musculus [4], 10.9 s.

On to `O=C(NN1C(=O)CC(=O)N(C2CCCCC2)C1=S)c1ccc(N2C(=O)c3ccccc3NC23CCCCC3)cc1`, for which the results for the Activity with Rattus norvegicus [1], with Rattus norvegicus [2] and in the series on Rattus norvegicus [5] were 79.3, 61.7 and 85.1, respectively. In addition, the results for the Time in the series on Mus musculus [3] and in the series with Mus musculus [4] were 9.4 s and 17.1 s, respectively.

For `COc1ccc2c(c1)c(CC(=O)O)c(C)n2C(=O)c1ccc(Cl)cc1` [INDOMETHACIN], in the series on Rattus norvegicus [6], the UI is recorded as 9.8.

For the compound `COc1cccc(C2(O)CCCCC2CN(C)C)c1` (centres undefined) [TRAMADOL], the Time in the series on Mus musculus [7] is given as 18.2 s; with Mus musculus [8], 17.6 s.

For `CCC(=S)NS(=O)(=O)c1ccc(N2C(=O)c3ccccc3NC23CCCCC3)cc1`, the Activity is recorded as 83.4 in the series with Rattus norvegicus [1], 67.5 in the series on Rattus norvegicus [2] and 88.6 with Rattus norvegicus [5]. Besides, the figures for the Time in the series on Mus musculus [3] and in the series on Mus musculus [4] were 11 s and 19.1 s, respectively.

With `N#Cc1c(-c2ccc(F)cc2)cc(-c2ccc(N3C(=O)c4ccccc4NC34CCCCC4)cc2)[nH]c1=O`, the Activity in the series with Rattus norvegicus [1] turned out to be 74.6; in the series with Rattus norvegicus [2] it was 85.4; with Rattus norvegicus [5] it was 88. Also, the Time in the series on Mus musculus [3] was 11.8 s; in the series with Mus musculus [4], 13.5 s.

In the case of `O=C(/C=C/c1ccco1)c1ccc(N2C(=O)c3ccccc3NC23CCCCC3)cc1`, the Activity was found to be 93.8 with Rattus norvegicus [1], 60.4 in the series with Rattus norvegicus [2] and 94.8 with Rattus norvegicus [5]. The Time in the series with Mus musculus [3] was 9.6 s; in the series on Mus musculus [4] it was 17.1 s.

As to `O=C(NN1C(=O)CSC1c1cccs1)c1ccc(N2C(=O)c3ccccc3NC23CCCCC3)cc1` (centres undefined), the Activity with Rattus norvegicus [1] was 65.1; in the series with Rattus norvegicus [2], 56.2; with Rattus norvegicus [5] it was 55.9. Moreover, the UI with Rattus norvegicus [6] is given as 0.4. The Time was 21 s in the series on Mus musculus [3] and 18.4 s with Mus musculus [4].

`N#Cc1c(-c2ccccc2O)cc(-c2ccc(N3C(=O)c4ccccc4NC34CCCCC4)cc2)[nH]c1=N`: the Activity with Rattus norvegicus [1] was 66.6; in the series with Rattus norvegicus [2] it was 61; in the series with Rattus norvegicus [5] it was 68.6. Also, the UI in the series with Rattus norvegicus [6] is listed as 2. Moreover, the values for the Time in the series on Mus musculus [3] and in the series with Mus musculus [4] were 14.6 s and 18.4 s, respectively.

Consider `N#Cc1c(-c2ccccc2O)cc(-c2ccc(N3C(=O)c4ccccc4NC34CCCCC4)cc2)[nH]c1=O`, for which the Activity in the series with Rattus norvegicus [1] turned out to be 71.8; in the series on Rattus norvegicus [2] it was 49.4; in the series with Rattus norvegicus [5], 76.4. Besides, the UI in the series with Rattus norvegicus [6] was found to be 0. In addition, the results for the Time in the series on Mus musculus [3] and with Mus musculus [4] were 24.9 s and 19.4 s, respectively.

On to `NNC(=O)c1ccc(N2C(=O)c3ccccc3NC23CCCCC3)cc1`, for which the figures for the Activity with Rattus norvegicus [1], with Rattus norvegicus [2] and in the series with Rattus norvegicus [5] were 85.7, 57.5 and 82.1, respectively. Moreover, the Time was determined as 9.4 s in the series on Mus musculus [3] and 17 s in the series with Mus musculus [4].

For the compound `NS(=O)(=O)c1ccc(N2C(=O)c3ccccc3NC23CCCCC3)cc1`, the Activity in the series with Rattus norvegicus [1] is 78.9; with Rattus norvegicus [2] it was 57.7; with Rattus norvegicus [5], 87.7. For the same compound, the Time with Mus musculus [3] came to 9.5 s; in the series with Mus musculus [4] it was 17.5 s.

With `CC(=O)N1N=C(c2ccc(N3C(=O)c4ccccc4NC34CCCCC4)cc2)CC1c1ccco1` (centres undefined), the Activity with Rattus norvegicus [1] is 88.7; in the series with Rattus norvegicus [2], 49.9; with Rattus norvegicus [5] it was 83.5. Moreover, the Time was determined as 9.5 s in the series on Mus musculus [3] and 17 s in the series with Mus musculus [4].

Consider `CCOC(=O)c1ccc(N2C(=O)c3ccccc3NC23CCCCC3)cc1`, for which the Activity with Rattus norvegicus [1] is on record as 59.6; with Rattus norvegicus [2] it was 44.2; with Rattus norvegicus [5], 67.8. The Time was determined as 12 s in the series with Mus musculus [3] and 14.6 s in the series on Mus musculus [4].
